{"data": "Measured values gathered from unrelated publications", "CSF1R autoinhibited": "Macrophage colony-stimulating factor 1 receptor, autoinhibited (CSF1R, Homo sapiens, UniProt P07333)", "CSF1R": "Macrophage colony-stimulating factor 1 receptor (CSF1R, Homo sapiens, UniProt P07333)", "note": "Each line is one published result; the experiments were not run side by side."}
{"Structure (SMILES)": "CCOCCn1cc(C(=O)Nc2ccc(-n3nc(-c4cccnc4)cc3C(F)(F)F)cn2)ccc1=O", "target": "CSF1R autoinhibited", "read-out": "cell-free assay", "technique": "competition with immobilised ligand", "concentration": "1 µM", "remaining binding [%]": 100}
{"Structure (SMILES)": "c1cnn2ncc(-c3ccnc(N4CCC45COC5)n3)c2c1", "target": "CSF1R autoinhibited", "read-out": "binding", "concentration": "1 µM", "remaining binding [%]": 64}
{"Structure (SMILES)": "O=C(NCCCN1CCOCC1)c1ccc(Nc2nccc(-c3cc4ccccc4s3)n2)cc1", "target": "CSF1R", "read-out": "binding", "technique": "competition with immobilised ligand", "concentration": "1 µM", "remaining binding [%]": 50}
{"Structure (SMILES)": "COc1cnc(Nc2cccc(S(N)(=O)=O)c2)nc1N1CCN(c2ccccc2)CC1", "target": "CSF1R autoinhibited", "read-out": "binding", "technique": "competition with immobilised ligand", "concentration": "1 µM", "remaining binding [%]": 99}
{"Structure (SMILES)": "CO[C@@H](C)c1c(Nc2ccc([C@@H](N(C)C(=O)C3CCS(=O)(=O)CC3)C(F)(F)F)cc2)cnc2cc(Cl)nn12", "target": "CSF1R", "read-out": "cell-free assay", "technique": "competition with immobilised ligand", "concentration": "1 µM", "remaining binding [%]": 72}
{"Structure (SMILES)": "N[C@H]1CCN(c2nccc(-c3cnn4ncccc34)n2)C1", "target": "CSF1R", "read-out": "binding", "concentration": "1 µM", "remaining binding [%]": 100}
{"Structure (SMILES)": "O=C(c1ccc(Nc2nccc(-c3cc4ccccc4s3)n2)cc1)N1CCC(N2CCCC2)CC1", "target": "CSF1R autoinhibited", "read-out": "binding", "technique": "competition with immobilised ligand", "concentration": "1 µM", "remaining binding [%]": 77}
{"Structure (SMILES)": "c1cncc(-c2cccc(Nc3nccc(NC4CCCCC4)n3)c2)c1", "target": "CSF1R autoinhibited", "read-out": "binding", "technique": "competition with immobilised ligand", "concentration": "10 µM", "remaining binding [%]": 0}
{"Structure (SMILES)": "CC(C)(C)c1ccc(-c2nc(CBr)nn2-c2cccc(O)c2)cc1", "target": "CSF1R", "read-out": "cell-free assay", "technique": "competition with immobilised ligand", "concentration": "10 µM", "remaining binding [%]": 98}
{"Structure (SMILES)": "Cc1cc(-n2nc(Cc3cc(F)cc(C(F)(F)F)c3)nc2C)ccc1C(N)=O", "target": "CSF1R autoinhibited", "read-out": "cell-free assay", "technique": "competition with immobilised ligand", "concentration": "1 µM", "remaining binding [%]": 100}
{"Structure (SMILES)": "CN(C)c1ncc(F)c(-c2cnn3ncccc23)n1", "target": "CSF1R", "read-out": "binding", "concentration": "1 µM", "remaining binding [%]": 91}
{"Structure (SMILES)": "O=C(c1ccc(Nc2ncc(Cl)c(-c3ccc(Cl)s3)n2)cc1)N1CCC(N2CCCC2)CC1", "target": "CSF1R autoinhibited", "read-out": "binding", "technique": "competition with immobilised ligand", "concentration": "1 µM", "remaining binding [%]": 17}
{"Structure (SMILES)": "CN([C@@H]1CCc2c(CC(=O)O)c3cc(S(C)(=O)=O)ccc3n2C1)S(=O)(=O)c1ccc(F)cc1", "target": "CSF1R autoinhibited", "read-out": "cell-free assay", "technique": "competition with immobilised ligand", "concentration": "1 µM", "remaining binding [%]": 93}
{"Structure (SMILES)": "Nc1ncc2c(n1)-c1c([nH]c3ccc(C#CC4CC4)cc13)CCCC2", "target": "CSF1R", "read-out": "binding", "technique": "competition with immobilised ligand", "concentration": "1 µM", "remaining binding [%]": 98}
{"Structure (SMILES)": "CNC(=O)[C@@H]1CC[C@@H](n2c(-c3ccc4cnccc4c3)nc3ccc(C(=O)NCc4cccc(C(N)=O)c4)cc32)C1", "target": "CSF1R", "read-out": "binding", "technique": "competition with immobilised ligand", "concentration": "1 µM", "remaining binding [%]": 100}
{"Structure (SMILES)": "CC(=O)N1CCC(c2ccc(C(=O)NC3=NCCN3)cc2C(F)(F)F)CC1", "target": "CSF1R", "read-out": "cell-free assay", "technique": "competition with immobilised ligand", "concentration": "1 µM", "remaining binding [%]": 100}
{"Structure (SMILES)": "O=C(NCC1CCOCC1)c1n[nH]cc1NC(=O)c1c(F)cccc1F", "target": "CSF1R", "read-out": "binding", "technique": "competition with immobilised ligand", "concentration": "1 µM", "remaining binding [%]": 100}
{"Structure (SMILES)": "C[C@H]1CCN(c2nccc(-c3cnn4ncccc34)n2)C1", "target": "CSF1R", "read-out": "binding", "concentration": "1 µM", "remaining binding [%]": 100}
{"Structure (SMILES)": "CC(=O)c1c(NS(C)(=O)=O)c2cc(-c3ccc(Cl)cc3)c(-c3ccc(Cl)cc3Cl)nc2n(C)c1=O", "target": "CSF1R", "read-out": "cell-free assay", "technique": "competition with immobilised ligand", "concentration": "1 µM", "remaining binding [%]": 100}
{"Structure (SMILES)": "Cc1nc(NC(=O)N2CCC[C@H]2C(N)=O)sc1-c1ccnc(C(C)(C)C(F)(F)F)c1", "target": "CSF1R", "read-out": "binding", "technique": "competition with immobilised ligand", "concentration": "10 µM", "remaining binding [%]": 68}
{"Structure (SMILES)": "O=C(c1ccc(Nc2ncc(Cl)c(-c3cc4ccccc4s3)n2)cc1)N1CCC(N2CCCC2)CC1", "target": "CSF1R autoinhibited", "read-out": "binding", "technique": "competition with immobilised ligand", "concentration": "1 µM", "remaining binding [%]": 56}
{"Structure (SMILES)": "CC1CCCN1c1nccc(-c2cnn3ncccc23)n1 (stereo not shown)", "target": "CSF1R autoinhibited", "read-out": "binding", "concentration": "1 µM", "remaining binding [%]": 99}
{"Structure (SMILES)": "O=C(NCCCN1CCOCC1)c1ccc(Nc2ncc(Cl)c(-c3ccc(Cl)s3)n2)cc1", "target": "CSF1R autoinhibited", "read-out": "binding", "technique": "competition with immobilised ligand", "concentration": "1 µM", "remaining binding [%]": 42}
{"Structure (SMILES)": "C=CC(=O)N1CCC(C(=O)NCC(=O)N2CCN(c3nc(-c4cnc(N)nc4C(F)F)nc(N4CCOCC4)n3)CC2)CC1", "target": "CSF1R", "read-out": "binding", "technique": "competition with immobilised ligand", "concentration": "1 µM", "remaining binding [%]": 77}
{"Structure (SMILES)": "Cc1cnc(Nc2ccc(C(=O)N3CCC(N4CCCC4)CC3)cc2)nc1-c1cc2ccccc2s1", "target": "CSF1R", "read-out": "binding", "technique": "competition with immobilised ligand", "concentration": "1 µM", "remaining binding [%]": 12}
{"Structure (SMILES)": "COc1cnc(Nc2cccc(S(N)(=O)=O)c2)nc1N1CCN(c2ccccc2)C(=O)C1", "target": "CSF1R", "read-out": "binding", "technique": "competition with immobilised ligand", "concentration": "1 µM", "remaining binding [%]": 100}
{"Structure (SMILES)": "CCS(=O)(=O)c1cc2cc(C[C@@](O)(CC(C)(C)c3ccc(F)cc3C(N)=O)C(F)(F)F)[nH]c2cn1", "target": "CSF1R", "read-out": "cell-free assay", "technique": "competition with immobilised ligand", "concentration": "1 µM", "remaining binding [%]": 100}
{"Structure (SMILES)": "CCN1CCN(Cc2ccc(C(=O)Nc3ccc(C)c(Oc4ccc5c(c4)CC(=O)N5)c3)cc2C(F)(F)F)CC1", "target": "CSF1R autoinhibited", "read-out": "binding", "technique": "competition with immobilised ligand", "concentration": "1 µM", "remaining binding [%]": 100}
{"Structure (SMILES)": "O=c1nc(-c2ccccn2)sc2ccccc12", "target": "CSF1R", "read-out": "cell-free assay", "technique": "competition with immobilised ligand", "concentration": "1 µM", "remaining binding [%]": 85}
{"Structure (SMILES)": "C[C@@H]1CN(c2ccc3ncc(-c4ccc5[nH]nc(C6CC6)c5c4)n3n2)C[C@H](C)O1", "target": "CSF1R", "read-out": "binding", "technique": "competition with immobilised ligand", "concentration": "50 nM", "remaining binding [%]": 100}
{"Structure (SMILES)": "O=C(Nc1c[nH]nc1C(=O)NC1CCNCC1)c1cc(F)cc(F)c1", "target": "CSF1R", "read-out": "binding", "technique": "competition with immobilised ligand", "concentration": "1 µM", "remaining binding [%]": 100}
{"Structure (SMILES)": "CN(C)c1nccc(-c2cnc3ncccn23)n1", "target": "CSF1R", "read-out": "binding", "concentration": "1 µM", "remaining binding [%]": 100}
{"Structure (SMILES)": "C[C@@H](c1ccc(-n2cnc3c(N)ncnc32)cc1)N1CCc2nn(C)c(Cc3ccccc3)c2C1=O", "target": "CSF1R autoinhibited", "read-out": "binding", "technique": "competition with immobilised ligand", "concentration": "0.1 µM", "remaining binding [%]": 81}
{"Structure (SMILES)": "Cc1cnn2ncc(-c3ccnc(N(C)C)n3)c2c1", "target": "CSF1R", "read-out": "binding", "concentration": "1 µM", "remaining binding [%]": 100}
{"Structure (SMILES)": "FC(F)(F)Oc1cccc(-c2cnc3ccc(-c4ccncc4)nn23)c1", "target": "CSF1R", "read-out": "cell-free assay", "technique": "competition with immobilised ligand", "concentration": "5 µM", "remaining binding [%]": 59}
{"Structure (SMILES)": "CN(CCCC(F)(F)F)c1nccc(-c2cnn3ncccc23)n1", "target": "CSF1R", "read-out": "binding", "concentration": "1 µM", "remaining binding [%]": 93}
{"Structure (SMILES)": "COc1ncc2cc3ccccc3nc2c1C#N", "target": "CSF1R autoinhibited", "read-out": "cell-free assay", "technique": "competition with immobilised ligand", "concentration": "5 µM", "remaining binding [%]": 97}
